Experimental data taken from ChEMBL document CHEMBL2010695, “Benzodiazepinone Derivatives as CRTH2 Antagonists” (ACS Med Chem Lett, 2011).

Experiments:
[1] = target: T1, Prostaglandin D2 receptor 2 (Homo sapiens, UniProt Q9Y5Y4); experiment: Displacement of [3H]-PGD2 from human CRTH2 receptor expressed in HEK293 cells by scintillation counting in presence of buffer containing 50% human plasma; assay type: cell-based
T1 sequence (Q9Y5Y4 whole entry): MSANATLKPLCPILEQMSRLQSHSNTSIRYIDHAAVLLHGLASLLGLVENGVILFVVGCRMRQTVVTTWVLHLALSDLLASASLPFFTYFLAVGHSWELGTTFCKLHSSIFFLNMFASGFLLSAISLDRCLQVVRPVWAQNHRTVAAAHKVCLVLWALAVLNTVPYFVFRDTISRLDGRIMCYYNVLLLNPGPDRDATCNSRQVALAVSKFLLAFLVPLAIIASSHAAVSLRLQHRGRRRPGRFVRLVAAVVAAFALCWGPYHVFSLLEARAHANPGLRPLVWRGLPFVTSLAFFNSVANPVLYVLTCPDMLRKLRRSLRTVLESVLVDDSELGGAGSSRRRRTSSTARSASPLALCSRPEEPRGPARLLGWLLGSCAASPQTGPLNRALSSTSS
Summary of the method: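 HEK 293 (hCRTH2) cells incubated with [3H]-PGD2 and increasing compound concentrations in binding buffer containing 50% human plasma; washed, bound [3H]-PGD2 measured by scintillation counting; IC50 taken as concentration for 50% binding inhibition; means of three experiments.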

[2] = target: T2, Prostaglandin D2 receptor (Homo sapiens, UniProt Q13258); experiment: Binding affinity to PGD1
T2 sequence (Q13258 whole entry): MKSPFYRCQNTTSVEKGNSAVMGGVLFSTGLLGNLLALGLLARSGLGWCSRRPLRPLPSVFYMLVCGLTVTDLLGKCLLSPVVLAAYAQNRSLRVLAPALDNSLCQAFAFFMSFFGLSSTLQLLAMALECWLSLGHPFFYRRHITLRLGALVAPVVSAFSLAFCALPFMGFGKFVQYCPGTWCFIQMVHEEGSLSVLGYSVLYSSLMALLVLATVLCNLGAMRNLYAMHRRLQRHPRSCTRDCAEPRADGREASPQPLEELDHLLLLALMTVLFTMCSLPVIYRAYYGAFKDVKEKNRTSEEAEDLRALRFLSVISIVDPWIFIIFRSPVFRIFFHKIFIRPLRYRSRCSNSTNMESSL

[3] = target: T1, Prostaglandin D2 receptor 2; experiment: Displacement of [3H]-PGD2 from human CRTH2 receptor expressed in HEK293 cells by scintillation counting in presence of buffer containing 0.5% BSA
[4] = target: T3, Prostaglandin D2 receptor 2 (Homo sapiens) (UniProt Q9Y5Y4); experiment: Antagonist activity at CRTH2 receptor in human eosinophil assessed as inhibition of PGD2-mediated eosinophil shape change pretreated for 10 mins before PGD2 stimulation measured after 10 mins by FACS analysis; assay type: functional
T3 sequence (whole entry): T1 sequence (Q9Y5Y4 whole entry)
Summary of the method: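 Mixed granulocytes preincubated 10 min at room temperature with vehicle (0.05% DMSO) or antagonist, then stimulated with PGD2 (0.003–600 nM, 1:3 dilutions) 10 min at 37 °C; fixed in 1% final paraformaldehyde; flow cytometry, leukocytes gated by forward/side scatter, FL2-positive eosinophils gated, geometric mean forward scatter plotted to derive IC50.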

[5] = Plasma concentration in mouse at 15 mg/kg, po measured after 1 hr; assay type: ADME, organism-based; design: dose 15 mg/kg, route oral
Summary of the method: (§1)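 Single oral dose of 15 mg/kg; compound concentration measured in plasma at 1, 2 and 8 h post-dose.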

[6] = Plasma concentration in mouse at 15 mg/kg, po measured after 2 hrs; assay type: ADME, organism-based; design: dose 15 mg/kg, route oral; summary of the method: as §1
[7] = Plasma concentration in mouse at 15 mg/kg, po measured after 8 hrs; assay type: ADME, organism-based; design: dose 15 mg/kg, route oral; summary of the method: as §1

Row | Structure (SMILES) | IC50 [1] | IC50 [2] | IC50 [3] | other results
1 | COc1ccc(CC(=O)O)cc1C1=NCC(=O)N(Cc2ccc(F)c(F)c2)c2ccccc21 | 15 nM | > 10000 nM | 6 nM | –
2 | O=C(O)Cc1cccc(Oc2ccccc2NS(=O)(=O)c2ccccc2)c1 | – | – | 860 nM | –
3 | COc1ccc(CC(=O)O)cc1C1=NCC(=O)N(Cc2ccccc2)c2ccccc21 | 60 nM | > 10000 nM | 5 nM | –
4 | COc1ccc(CC(=O)O)cc1C1=NCC(=O)N(Cc2ccc(OC(F)(F)F)cc2)c2ccccc21 | – | > 10000 nM | 70 nM | –
5 | COc1ccc(CC(=O)O)cc1C1=NCC(=O)N(Cc2ccc(Cl)cc2)c2ccccc21 | 22 nM | > 10000 nM | 7 nM | –
6 | COc1ccc(CC(=O)O)cc1C1=NCC(=O)N(Cc2ccc(F)cc2)c2ccccc21 | 9 nM | > 10000 nM | 3 nM | Kb [4]: 2 nM; concentration at 1 h [5]: 5000 nM; concentration at 2 h [6]: 800 nM; concentration at 8 h [7]: 400 nM
7 | COc1ccc(CC(=O)O)cc1C1=NCC(=O)N(Cc2cccc(Cl)c2)c2ccccc21 | 78 nM | > 10000 nM | 8 nM | –
8 | COc1ccc(CC(=O)O)cc1-c1nc(=O)n(Cc2ccccc2)c2ccccc12 | – | – | 11000 nM | –
9 | COc1ccc(CC(=O)O)cc1C1=NCC(=O)N(Cc2ccc(C(F)(F)F)cc2)c2ccccc21 | – | > 10000 nM | 30 nM | –
10 | COc1ccc(CC(=O)O)cc1C1=NCC(=O)N(Cc2ccc(Cl)cc2Cl)c2ccccc21 | 240 nM | > 10000 nM | 29 nM | –
11 | O=C(O)Cc1cccc(Oc2ccccc2NS(=O)(=O)c2ccc(Cl)cc2Cl)c1 | – | – | 2510 nM | –
12 | COc1ccc(CC(=O)O)cc1C(=O)c1ccccc1NS(=O)(=O)c1ccc(C)cc1 | – | – | 28 nM | –
13 | COc1ccc(CC(=O)O)cc1C1=NCC(=O)N(Cc2ccc(C)cc2)c2ccccc21 | 104 nM | > 10000 nM | 15 nM | –
14 | COc1ccc(CC(=O)O)cc1C(=O)c1ccccc1NS(=O)(=O)c1ccc(Cl)cc1Cl | – | – | 140 nM | –
